The values that follow come from ChEMBL document CHEMBL3862041, “Discovery of Novel Bruton's Tyrosine Kinase (BTK) Inhibitors Bearing a N,9-Diphenyl-9H-purin-2-amine Scaffold” (ACS Med Chem Lett, 2016).

Experiment [1] concerns the target T1, Tyrosine-protein kinase JAK3 (Homo sapiens, UniProt P52333).
T1 sequence (P52333 whole entry): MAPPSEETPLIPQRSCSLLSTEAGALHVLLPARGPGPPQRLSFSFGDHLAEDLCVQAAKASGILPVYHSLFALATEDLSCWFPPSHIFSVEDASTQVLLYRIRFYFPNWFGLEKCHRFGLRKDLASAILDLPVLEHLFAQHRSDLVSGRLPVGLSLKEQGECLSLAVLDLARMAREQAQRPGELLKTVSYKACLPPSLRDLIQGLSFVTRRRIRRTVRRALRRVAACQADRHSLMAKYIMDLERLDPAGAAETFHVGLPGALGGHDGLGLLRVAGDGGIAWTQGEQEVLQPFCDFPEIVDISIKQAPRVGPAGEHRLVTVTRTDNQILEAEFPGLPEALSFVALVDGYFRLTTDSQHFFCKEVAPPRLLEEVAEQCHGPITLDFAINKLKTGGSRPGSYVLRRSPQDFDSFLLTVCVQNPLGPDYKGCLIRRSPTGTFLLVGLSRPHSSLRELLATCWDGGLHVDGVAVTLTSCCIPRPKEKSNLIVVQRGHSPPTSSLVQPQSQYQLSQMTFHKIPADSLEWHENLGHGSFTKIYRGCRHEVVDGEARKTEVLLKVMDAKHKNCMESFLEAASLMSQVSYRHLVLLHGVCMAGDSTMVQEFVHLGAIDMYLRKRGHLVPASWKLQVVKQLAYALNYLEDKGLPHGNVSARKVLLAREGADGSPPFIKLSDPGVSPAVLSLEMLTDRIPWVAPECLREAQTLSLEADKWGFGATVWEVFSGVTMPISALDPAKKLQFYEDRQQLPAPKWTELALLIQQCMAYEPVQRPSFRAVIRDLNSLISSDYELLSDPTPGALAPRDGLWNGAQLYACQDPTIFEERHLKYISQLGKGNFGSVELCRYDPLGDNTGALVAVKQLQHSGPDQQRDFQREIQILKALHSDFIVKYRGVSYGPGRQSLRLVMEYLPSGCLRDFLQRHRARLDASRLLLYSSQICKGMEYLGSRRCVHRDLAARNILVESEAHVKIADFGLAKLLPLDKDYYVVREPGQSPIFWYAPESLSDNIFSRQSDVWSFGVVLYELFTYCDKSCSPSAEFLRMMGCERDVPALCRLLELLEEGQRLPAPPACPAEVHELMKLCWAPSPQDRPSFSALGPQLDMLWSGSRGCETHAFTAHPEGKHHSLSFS
Nature of the experiment: Inhibition of JAK3 (unknown origin).

A short description of experiment [2]: Antiproliferative activity against human Ramos cells after 48 hrs by CCK-8 assay. Type of experiment: functional, cell-based. Put shortly: (§1)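 Dose-response curves run at five concentrations in Ramos and Raji B-cell leukemia lines, with viability read by the CCK-8 method. IC50 is the concentration in micromolar that inhibits cell growth by 50%, taken from these curves.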
For orientation: Tetrazolium dyes change colour on reduction, which living cells bring about.

For experiment [3], the target named is Tyrosine-protein kinase BTK (Homo sapiens, UniProt Q06187). Nature of the experiment: Inhibition of recombinant human N-terminal His-tagged BTK expressed in baculovirus infected sf9 cells using poly(4:1 Glu,Tyr) as substrate by ADP-Glo kinase assay. Background: ADP-Glo first removes unused ATP, then detects ADP through luciferase.
Experiment [4] in a line: Antiproliferative activity against human Raji cells after 48 hrs by CCK-8 assay. Type of experiment: functional, cell-based. In outline: as §1
The nature of experiment [5]: Cell cycle arrest in human Ramos cells assessed as accumulation at G0/G1 phase at 10 uM by propidium iodide staining based flow cytometry (reference value: 56.19%). In kind it is functional. In outline: (§2)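 Ramos cells treated, then cell-cycle phase distribution (G0/G1, S, G2/M) measured by flow cytometry. Three separate experiments, expressed as mean±standard deviation.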

The subject of experiment [6] is Ramos. As to the kind of experiment: Induction of apoptosis in human Ramos cells assessed as necrotic cells at 10 uM after 48 hrs by annexin V/FITC propidium iodide staining based flow cytometry relative to control. In kind it is functional. In outline:
(§3)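 Ramos cells exposed for 48 h to the indicated compound concentrations. Cells then stained with annexin V/FITC and analysed by flow cytometry for apoptosis.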
(In general: Flow cytometry measures light scatter and fluorescence of single cells or particles in a stream.)

Experiment [7] can be described thus: Cell cycle arrest in human Ramos cells assessed as accumulation at G2/M phase at 10 uM by propidium iodide staining based flow cytometry (reference value: 1.58%). In kind it is functional. Put shortly: as §2
Experiment [8] concerns Ramos. As to the kind of experiment: Induction of apoptosis in human Ramos cells assessed as early apoptotic cells at 10 uM after 48 hrs by annexin V/FITC propidium iodide staining based flow cytometry relative to control. Type of experiment: functional. Put shortly:
as §3

Experiment [9] relates to Ramos. As to the kind of experiment: Induction of apoptosis in human Ramos cells assessed as viable cells at 10 uM after 48 hrs by annexin V-FITC/propidium iodide staining based flow cytometry relative to control. In kind it is functional. As to conditions: for viability at 10 µM: Homo sapiens, Ramos, 48 h, read-out: Activity. In outline:
as §3

The subject of experiment [10] is Ramos. Nature of the experiment: Induction of apoptosis in human Ramos cells assessed as late apoptotic cells at 10 uM after 48 hrs by annexin V/FITC propidium iodide staining based flow cytometry relative to control. In kind it is functional. In outline: as §3
Experiment [11] is described as follows: Cell cycle arrest in human Ramos cells assessed as accumulation at S phase at 10 uM by propidium iodide staining based flow cytometry (reference value: 42.23%). Type of experiment: functional. In outline:
as §2

Bounds are passed on as bounds.

Sequence of Tyrosine-protein kinase BTK (Q06187 whole entry): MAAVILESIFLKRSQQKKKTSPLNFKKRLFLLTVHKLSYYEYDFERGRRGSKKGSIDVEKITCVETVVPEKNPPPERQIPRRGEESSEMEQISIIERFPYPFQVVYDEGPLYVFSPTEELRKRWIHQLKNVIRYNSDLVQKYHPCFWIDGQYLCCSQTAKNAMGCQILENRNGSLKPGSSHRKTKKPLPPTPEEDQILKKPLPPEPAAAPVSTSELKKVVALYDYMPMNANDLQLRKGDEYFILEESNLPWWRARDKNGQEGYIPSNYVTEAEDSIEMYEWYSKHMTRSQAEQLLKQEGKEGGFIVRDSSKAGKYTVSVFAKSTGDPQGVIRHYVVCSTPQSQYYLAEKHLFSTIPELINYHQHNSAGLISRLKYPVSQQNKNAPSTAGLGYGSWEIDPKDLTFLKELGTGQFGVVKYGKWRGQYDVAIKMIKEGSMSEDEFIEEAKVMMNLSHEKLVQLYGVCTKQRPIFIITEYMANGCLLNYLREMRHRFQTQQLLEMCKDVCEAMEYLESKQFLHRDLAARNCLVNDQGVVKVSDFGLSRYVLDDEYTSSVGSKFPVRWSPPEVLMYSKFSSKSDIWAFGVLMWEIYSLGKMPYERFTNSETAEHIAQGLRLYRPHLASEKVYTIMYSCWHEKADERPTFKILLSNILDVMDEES

Usually IC50 stands for the concentration at which inhibition is half-maximal. `C=CC(=O)Nc1cccc(-n2cnc3cnc(Nc4ccc(N5CCN(C(C)=O)C(C)C5)cc4)nc32)c1` (stereo unspecified): the IC50 is 0.0612 µM in [1], above 40 µM in experiment [2], 0.0005 µM in [3] and 24.2 µM in [4].
For `C=CC(=O)Nc1cccc(-n2cnc3cnc(Nc4ccc(N5CCOCC5)cc4)nc32)c1` the same measures were above 0.1 µM, 11.3 µM, 0.0151 µM and 11.8 µM.
For `C=CC(=O)Nc1cccc(-n2c(=O)[nH]c3cnc(Nc4ccc(N5CCN(CC)CC5)cc4)nc32)c1` the same measures were above 0.1 µM, 35.2 µM, above 0.1 µM and 11.9 µM.
For `C=CC(=O)Nc1cccc(-n2cnc3cnc(Nc4ccc(OCCCN5CCOCC5)cc4)nc32)c1`, the Activity in experiment [5] was found to be 41%; in the experiment with Ramos [6] it was 2.2%; in experiment [7], 6.61%; in the experiment with Ramos [8], 41.9%; in the experiment on Ramos [10] it was 10.9%; in experiment [11], 52.4%. In addition, the IC50 in experiment [1] stood at 0.0726 µM; in [2], 7.75 µM; in [3] it was 0.0004 µM; in [4], 12.6 µM. Also, in the experiment with Ramos [9], the viability at 10 µM was 44.9%.
With `C=CC(=O)Nc1cccc(-n2cnc3cnc(Nc4ccc(OC)cc4)nc32)c1`, the IC50 in [1] was 0.0672 µM; in [2], above 40 µM; in experiment [3] it was 0.0971 µM; in experiment [4], 31.2 µM.
Taken in the same sequence, the figures for `C=CC(=O)Nc1cccc(-n2c(=O)[nH]c3cnc(Nc4ccc(N5CCOCC5)cc4OC)nc32)c1` were above 0.1 µM, 39.1 µM, above 0.1 µM and above 40 µM.
For `C=CC(=O)Nc1cccc(-n2cnc3cnc(Nc4ccc(N5CCN(S(C)(=O)=O)CC5)cc4)nc32)c1` the same measures were 0.0701 µM, above 40 µM, 0.0171 µM and above 40 µM.
Taken in the same sequence, the figures for `C=CC(=O)Nc1cccc(-n2cnc3cnc(Nc4ccc(N5CCN(S(C)(=O)=O)C(C)C5)cc4)nc32)c1` (stereo unspecified) were 0.0831 µM, above 40 µM, 0.0132 µM and 31.7 µM.
For `C=CC(=O)Nc1cccc(-n2cnc3cnc(Nc4ccc(N5CCN(CC)CC5)cc4OC)nc32)c1`, the IC50 in [1] is above 0.1 µM; in [2], above 40 µM; in experiment [3], above 0.1 µM; in experiment [4], above 40 µM.
Turning to `C=CC(=O)Nc1cccc(-n2cnc3cnc(Nc4ccc(N5CCN(C)CC5)cc4)nc32)c1`, the IC50 in experiment [1] stood at 0.0671 µM; in [2], 8.22 µM; in experiment [3], 0.0102 µM; in [4], 7.55 µM.
Taken in the same sequence, the figures for `C=CC(=O)Nc1cccc(-n2cnc3cnc(Nc4ccc(N5CCN(C)CC5)cc4OC)nc32)c1` were above 0.1 µM, 13.2 µM, above 0.1 µM and 13.7 µM.
Taken in the same sequence, the figures for `C=CC(=O)Nc1cccc(-n2cnc3cnc(Nc4ccc(N5CCN(CC)CC5)cc4)nc32)c1` were 0.0675 µM, 12.1 µM, 0.0005 µM and 19.5 µM.
On to `C=CC(=O)N1CCC[C@@H](n2nc(-c3ccc(Oc4ccccc4)cc3)c3c(N)ncnc32)C1` [IBRUTINIB], for which the Activity is 46.4% in [5]; 0.1% in the experiment with Ramos [6]; 0.15% in experiment [7]; 37% in the experiment on Ramos [8]; 62% in the experiment with Ramos [9]; 53.5% in [11]. Further, the IC50 in experiment [2] stood at 8.11 µM; in [4] it was 15.2 µM.
On to `C=CC(=O)Nc1cccc(Nc2nc(Nc3ccc(OCCOC)cc3)ncc2F)c1` [SPEBRUTINIB], for which the Activity in [5] is 31%; in the experiment with Ramos [6], 4.3%; in [7], 20.9%; in the experiment on Ramos [8], 21.1%; in the experiment on Ramos [10] it was 20.4%; in experiment [11], 47.9%. Besides, the results for the IC50 in experiment [2] and in experiment [4] were 15.1 µM and 25.3 µM, respectively. The viability at 10 µM in the experiment on Ramos [9] came to 54.2%.
For `C=CC(=O)Nc1cccc(-n2cnc3cnc(Nc4ccc(N5CCN(S(C)(=O)=O)CC5)cc4OC)nc32)c1`, the IC50 in [1] was above 0.1 µM; in experiment [2], 38.6 µM; in experiment [3] it was above 0.1 µM; in experiment [4] it was 21.9 µM.
